In ChEMBL document CHEMBL1157832, “Cytotoxic effects of tanshinones from Salvia miltiorrhiza on doxorubicin-resistant human liver cancer cells” (J Nat Prod, 2010):
pEC50: −log10 of the molar value. Activity calls are given as the source filed them. No cut-off for these calls is given here.

Assays:
[1] = system: HepG2; experiment: Inhibition of […] doxorubicin efflux in doxorubicin resistant human HepG2 cells uM by flow cytometry; assay type: cell-based
[2] = system: Hep 3B2; experiment: Induction of apoptosis in human Hep3B cells deficient in p53 gene assessed as caspase 3 activation; assay type: functional, cell-based
How it was run: (§1)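 Cells were treated for 24 h, with etoposide as positive control. Cells (1 × 10^7) were lysed for 2 h at 4 °C and spun at 16000g for 10 min. The supernatant was mixed with assay buffer and the colorimetric substrate […], and pNA release was read at 405 nm. Soluble protein was determined by BCA.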

[3] = system: HepG2; experiment: Induction of apoptosis in human HepG2 cells expressing wild type p53 gene assessed as caspase 3 activation; assay type: functional, cell-based; how it was run: as §1
[4] = biological target: T1, P-gp (ABCB1) (Homo sapiens, UniProt P08183); experiment: Inhibition of P-gp in doxorubicin-resistant human HepG2 cells assessed as potentiation of doxorubicin cytostatic effect at 25 uM by MTT assay; assay type: cell-based; conditions: probe doxorubicin
How it was run: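 R-HepG2 cells (doxorubicin-selected HepG2 subclone kept in RPMI 1640 with 1.2 µM doxorubicin) co-treated with compound and doxorubicin; growth read by MTT (0.5 mg/mL, 3 h, 570 nm). Interaction scored by Chou–Talalay combination index at EC20/EC50 levels, Loewe additivity and Bliss independence.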

[5] = system: HepG2; experiment: Effect on MRP2 protein expression in human HepG2 cells expressing wild type p53 gene at 25 uM after 24 hrs by Western blot; assay type: functional, cell-based
How it was run: (§2)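 HepG2 cells (MEM, 10% FBS) exposed to 25 µM for 24 h; lysates run on SDS-PAGE, transferred to nitrocellulose and probed with anti-MRP1 or anti-MRP2 antibodies, ECL detection. DMSO final 0.25% (v/v).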

[6] = system: PLC-PRF-5; experiment: Induction of apoptosis in human PLC/PRF/5 cells expressing mutant p53 gene (codon 249) assessed as caspase 3 activation; assay type: functional, cell-based
How it was run: (§3)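 After 24 h treatment, 1 × 10^7 cells lysed 2 h at 4 °C and spun at 16000g for 10 min. Supernatant incubated with caspase-3 substrate […], pNA release read at 405 nm, and protein measured by BCA. Activity expressed as fold of control; etoposide as positive control.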

[7] = system: HepG2; experiment: Effect on MRP1 protein expression in human HepG2 cells expressing wild type p53 gene at 25 uM after 24 hrs by Western blot; assay type: functional, cell-based; how it was run: as §2
[8] = Cytotoxicity against human THLE3 cells by MTT assay; assay type: cell-based
How it was run: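 THLE-3 immortalized liver cells cultured in BEGM kit medium, 37 °C, 5% CO2; 9 × 10^3 cells/well. After compound incubation, MTT (0.5 mg/mL) added for 3 h at 37 °C; formazan dissolved in DMSO and read at 570 nm. Untreated cells as vehicle control; DMSO final 0.25% (v/v). EC50 of growth inhibition, n = 3.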

[9] = system: HepG2; experiment: Induction of apoptosis in human HepG2 cells expressing wild type p53 gene assessed as PARP cleavage by Western blot; assay type: functional, cell-based
How it was run: (§4)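 Cells treated 24 h, then lysed in Tris 50 mM/NaCl 100 mM/EDTA 5 mM/pyrophosphate 67 mM/1% Triton X-100, pH 7.5, with protease inhibitors. 20 µg soluble protein on 8% SDS-PAGE, nitrocellulose transfer, anti-PARP 1:1000 overnight at 4 °C, HRP anti-rabbit 1:2000 1 h, ECL. β-actin reprobe as loading reference; band densitometry; n = 3.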

[10] = system: Hep 3B2; experiment: Induction of apoptosis in human Hep3B cells deficient in p53 gene assessed as PARP cleavage by Western blot; assay type: functional, cell-based; how it was run: as §4
[11] = system: PLC-PRF-5; experiment: Induction of apoptosis in human PLC/PRF/5 cells expressing mutant p53 gene (codon 249) assessed as PARP cleavage by Western blot; assay type: functional, cell-based; how it was run: as §4
[12] = system: HepG2; experiment: Cytotoxicity against doxorubicin resistant human HepG2 cells expressing wild type p53 gene by MTT assay; assay type: functional, cell-based
How it was run: (§5)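 Proliferation was measured by MTT. Cells were seeded at 9 × 10^3 per well and exposed to drug for an unstated period. MTT (0.5 mg/mL) was then added for 3 h at 37 °C, formazan was dissolved in DMSO, and absorbance was read at 570 nm against untreated vehicle controls (final DMSO 0.25% v/v). HepG2 was grown in MEM. Hep3B and PLC/PRF/5 were grown in DMEM with nonessential amino acids and 10% FBS. The doxorubicin-resistant HepG2 subclone was grown in RPMI 1640 with 10% FBS plus 1.2 µM doxorubicin to maintain Pgp.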

[13] = Cytotoxicity against human PLC/PRF/5 cells expressing mutant p53 gene (codon 249) by MTT assay; assay type: functional, cell-based; how it was run: as §5
[14] = Cytotoxicity against human Hep3B cells deficient in p53 gene by MTT assay; assay type: functional, cell-based, Hep 3B2; how it was run: as §5
[15] = system: HepG2; experiment: Cytotoxicity against human HepG2 cells expressing wild type p53 gene by MTT assay; assay type: functional, cell-based; how it was run: as §5
[16] = system: PLC-PRF-5; experiment: Induction of apoptosis in human PLC/PRF/5 cells expressing mutant p53 gene (codon 249) assessed as caspase 3 activation at 6.25 uM relative to control; assay type: functional; how it was run: as §3
[17] = system: HepG2; experiment: Induction of apoptosis in human HepG2 cells expressing wild type p53 gene assessed as caspase 3 activation at 6.25 uM relative to control; assay type: functional; how it was run: as §3
[18] = biological target: T2, Multidrug resistance-associated protein 1 (Homo sapiens, UniProt P33527); experiment: Inhibition of MRP1-mediated doxorubicin efflux in doxorubicin resistant human HepG2 cells at 10 to 100 uM by flow cytometry; assay type: cell-based
[19] = biological target: T2, Multidrug resistance-associated protein 1; experiment: Inhibition of MRP1-mediated doxorubicin efflux in doxorubicin resistant human HepG2 cells at 100 uM by flow cytometry; assay type: cell-based; conditions: hepg2, 100 µM
[20] = biological target: T1, P-gp (ABCB1); experiment: Inhibition of P-gp in doxorubicin-resistant human HepG2 cells assessed as potentiation of doxorubicin cytostatic effect at 6.25 uM by MTT assay; assay type: cell-based; conditions: probe doxorubicin

T1 sequence (P08183 whole entry): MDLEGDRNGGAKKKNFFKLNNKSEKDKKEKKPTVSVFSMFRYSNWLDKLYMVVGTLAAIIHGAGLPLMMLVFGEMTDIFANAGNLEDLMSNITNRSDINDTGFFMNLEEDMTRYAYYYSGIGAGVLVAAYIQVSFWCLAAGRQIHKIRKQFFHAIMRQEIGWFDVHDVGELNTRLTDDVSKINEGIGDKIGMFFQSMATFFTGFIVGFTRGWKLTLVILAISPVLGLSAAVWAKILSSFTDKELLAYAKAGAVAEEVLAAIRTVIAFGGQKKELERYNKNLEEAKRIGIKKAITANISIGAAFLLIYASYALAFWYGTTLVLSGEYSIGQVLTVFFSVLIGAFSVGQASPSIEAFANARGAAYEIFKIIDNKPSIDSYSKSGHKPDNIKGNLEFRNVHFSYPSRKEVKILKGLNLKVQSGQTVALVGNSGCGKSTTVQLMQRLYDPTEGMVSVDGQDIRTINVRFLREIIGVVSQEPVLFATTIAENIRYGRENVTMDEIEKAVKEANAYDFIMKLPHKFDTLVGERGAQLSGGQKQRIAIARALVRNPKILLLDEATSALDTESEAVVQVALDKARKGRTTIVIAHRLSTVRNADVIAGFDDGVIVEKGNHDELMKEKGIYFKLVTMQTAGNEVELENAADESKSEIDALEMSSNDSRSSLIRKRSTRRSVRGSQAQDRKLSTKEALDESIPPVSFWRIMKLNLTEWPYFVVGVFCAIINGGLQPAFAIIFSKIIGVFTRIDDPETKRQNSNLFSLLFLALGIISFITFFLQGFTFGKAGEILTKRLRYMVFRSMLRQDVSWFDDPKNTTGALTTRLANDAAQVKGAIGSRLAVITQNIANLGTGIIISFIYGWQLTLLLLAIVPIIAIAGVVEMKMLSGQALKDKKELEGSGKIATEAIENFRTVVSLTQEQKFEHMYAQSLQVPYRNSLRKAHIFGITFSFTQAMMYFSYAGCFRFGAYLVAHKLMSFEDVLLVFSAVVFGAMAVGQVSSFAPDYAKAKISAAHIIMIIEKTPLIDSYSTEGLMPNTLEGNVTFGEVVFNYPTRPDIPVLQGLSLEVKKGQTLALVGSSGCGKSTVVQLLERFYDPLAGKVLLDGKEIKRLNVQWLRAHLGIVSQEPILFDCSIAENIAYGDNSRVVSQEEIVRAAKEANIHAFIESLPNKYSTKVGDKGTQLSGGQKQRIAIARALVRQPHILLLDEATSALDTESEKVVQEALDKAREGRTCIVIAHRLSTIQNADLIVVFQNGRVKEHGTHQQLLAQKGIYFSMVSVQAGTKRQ
T2 sequence (P33527 whole entry): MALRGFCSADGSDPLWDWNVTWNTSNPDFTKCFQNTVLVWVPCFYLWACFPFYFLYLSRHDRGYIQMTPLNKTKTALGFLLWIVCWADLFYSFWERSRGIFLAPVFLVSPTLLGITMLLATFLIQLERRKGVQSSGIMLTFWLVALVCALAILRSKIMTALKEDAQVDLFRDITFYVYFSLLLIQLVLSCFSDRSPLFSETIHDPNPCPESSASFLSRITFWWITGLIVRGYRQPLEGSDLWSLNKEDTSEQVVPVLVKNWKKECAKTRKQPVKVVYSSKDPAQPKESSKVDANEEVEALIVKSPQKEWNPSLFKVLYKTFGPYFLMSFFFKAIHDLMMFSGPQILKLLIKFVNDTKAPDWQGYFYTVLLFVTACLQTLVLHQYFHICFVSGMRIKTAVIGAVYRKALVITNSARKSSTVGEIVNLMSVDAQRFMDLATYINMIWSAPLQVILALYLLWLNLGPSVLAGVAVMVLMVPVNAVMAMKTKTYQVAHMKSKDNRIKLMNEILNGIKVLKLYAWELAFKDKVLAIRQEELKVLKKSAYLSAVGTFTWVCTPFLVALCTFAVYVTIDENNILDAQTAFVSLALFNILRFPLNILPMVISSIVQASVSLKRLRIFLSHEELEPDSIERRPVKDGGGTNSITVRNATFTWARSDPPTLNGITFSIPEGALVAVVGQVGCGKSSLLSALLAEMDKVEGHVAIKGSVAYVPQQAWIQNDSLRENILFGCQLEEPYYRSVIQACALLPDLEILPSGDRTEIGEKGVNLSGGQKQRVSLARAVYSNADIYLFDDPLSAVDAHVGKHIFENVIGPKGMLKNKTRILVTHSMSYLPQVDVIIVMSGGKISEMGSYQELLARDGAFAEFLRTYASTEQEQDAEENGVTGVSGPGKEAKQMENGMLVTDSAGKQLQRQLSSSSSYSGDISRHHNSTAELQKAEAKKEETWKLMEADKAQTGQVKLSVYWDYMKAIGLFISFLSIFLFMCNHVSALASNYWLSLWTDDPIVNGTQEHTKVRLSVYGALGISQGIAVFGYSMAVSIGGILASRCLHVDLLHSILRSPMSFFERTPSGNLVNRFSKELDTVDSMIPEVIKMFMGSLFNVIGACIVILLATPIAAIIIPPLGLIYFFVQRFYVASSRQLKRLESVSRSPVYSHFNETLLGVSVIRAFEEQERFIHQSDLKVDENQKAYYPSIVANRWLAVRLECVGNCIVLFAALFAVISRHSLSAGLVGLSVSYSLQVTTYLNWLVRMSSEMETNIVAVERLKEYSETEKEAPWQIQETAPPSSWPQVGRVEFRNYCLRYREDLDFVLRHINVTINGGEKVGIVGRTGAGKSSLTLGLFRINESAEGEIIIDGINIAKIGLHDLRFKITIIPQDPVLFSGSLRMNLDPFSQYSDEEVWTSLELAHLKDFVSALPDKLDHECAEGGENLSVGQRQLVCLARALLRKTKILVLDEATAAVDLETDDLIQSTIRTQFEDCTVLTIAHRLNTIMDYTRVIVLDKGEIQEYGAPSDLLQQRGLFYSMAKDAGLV

| SMILES | Activity [2] | Activity [3] | Activity [5] | Activity [7] | pEC50 [8] | Activity [9] | Activity [10] | pEC50 [12] | pEC50 [13] | pEC50 [14] | pEC50 [15] | other results |
| --- | --- | --- | --- | --- | --- | --- | --- | --- | --- | --- | --- | --- |
| C=C(CC)C(=O)c1ccc(OCC(=O)O)c(Cl)c1Cl |  |  |  |  |  |  |  |  |  |  |  | inhibition [1]: Active |
| COc1cc([C@@H]2c3cc4c(cc3[C@@H](O[C@@H]3O[C@@H]5CO[C@@H](C)O[C@H]5[C@H](O)[C@H]3O)[C@H]3COC(=O)[C@H]23)OCO4)cc(OC)c1O | inactive | Active |  |  |  |  |  |  |  |  |  |  |
| C[C@H]1COC2=C1C(=O)C(=O)c1c2ccc2c1CCCC2(C)C [CRYPTOTANSHINONE] | inactive | Active | inactive | inactive | 4.64 | Dose-dependent effect | inactive |  |  |  |  | inhibition at 25 µM [4]: 50%; Activity [6]: Dose-dependent effect |
| Cc1cccc2c3c(ccc12)C1=C(C(=O)C3=O)[C@@H](C)CO1 [DIHYDROTANSHINONE I] | inactive | Active | inactive | inactive | 5.19 | Dose-dependent effect | inactive | 5.33 | < 5.00 | 5.26 | 5.60 | Activity [11]: Active; fold change (FC) [16]: 2.5; fold change (FC) [17]: 2 |
| COc1cccc2c1C(=O)c1c(O)c3c(c(O)c1C2=O)C[C@@](O)(C(=O)CO)C[C@@H]3O[C@H]1C[C@H](N)[C@H](O)[C@H](C)O1 [DOXORUBICIN] |  |  |  |  |  |  |  | < 5.00 | < 5.00 | 5.25 | 5.21 |  |
| COc1ccc2c(c1)c(CC(=O)O)c(C)n2C(=O)c1ccc(Cl)cc1 [INDOMETHACIN] |  |  |  |  |  |  |  |  |  |  |  | inhibition (INH) [18]: Not Active; inhibition (INH) [19]: Active |
| Cc1coc2c1C(=O)C(=O)c1c-2ccc2c1CCCC2(C)C [TANSHINONE IIA] | inactive | Active | inactive | inactive | 4.24 | Dose-dependent effect | inactive |  |  |  |  |  |
| Cc1coc2c1C(=O)C(=O)c1c-2ccc2c(C)cccc12 [TANSHINONE I] | inactive | Active | inactive | inactive | 4.13 | Dose-dependent effect | inactive | < 5.00 | < 5.00 | < 5.00 | 5.20 | Activity [11]: Active; inhibition at 6.25 µM [20]: 50% |
